Bioassay records: PubChem BioAssay, several laboratories
Beta apoptosis = beta cell apoptosis inhibition; INS-1E cytokine-induced death, ATP luminescence, 48 h; percent of positive-control rescue, neutral wells zero; protection from apoptosis, % (no concentration beside the values); 300,000 tested, 0.8% active; AID 435005;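 active means Every replicate reaches about 75%, or at least half do and their mean reaches it too, limit read from the data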;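 further: 0% = cytokine-treated negative control wells and 100% = positive control rescue; higher means more ATP so stronger rescue from cytokine killing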
CSC inhib = cancer stem cell inhibition; cancer stem cell-like cells viability, luminescence; inhibition, % at 7.5 µM; 300,000 tested, 1.1% active; AID 2717; in the data active means inhibition above about 75%; tested in HMLE shEcad cells
GRIN3A LBD mod = NR3A (human) ligand-binding domain modulation; NR3A LBD differential scanning fluorimetry, Tm shift; 0% = protein alone, 100% = glycine-bound protein; Tm shift relative to glycine control, % at 25 µM; 340,000 tested, 2.5% active;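 active means melting temperature shift of at least 10% of the positive control shift, at one fixed dose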
CHOP inhibitor = inhibitors of CHOP induction in ER stress response. 220,000 tested, 3.8% active. inhibition, % at 10 µM. CHO-K1 CHOP-promoter luciferase, tunicamycin-induced, 15-18 h;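 active means compounds that reduced the stress-induced luciferase reporter signal by more than about 70% of percent inhibition, limit read from the data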;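 further: 0% = tunicamycin plus vehicle and 100% = wells without tunicamycin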
PREPL inh = inhibits the human prolyl oligopeptidase-like enzyme; AID 2751; 320,000 tested, 0.68% active; recombinant PREPL, fluorescence polarization activity-based probe; inhibition, % at 5.96 µM; Q4J6C6; in the data active means inhibition above about 43%;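 further: 0% = enzyme with DMSO and 100% = wells lacking enzyme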
Target sequence (Q4J6C6 whole entry, looked up): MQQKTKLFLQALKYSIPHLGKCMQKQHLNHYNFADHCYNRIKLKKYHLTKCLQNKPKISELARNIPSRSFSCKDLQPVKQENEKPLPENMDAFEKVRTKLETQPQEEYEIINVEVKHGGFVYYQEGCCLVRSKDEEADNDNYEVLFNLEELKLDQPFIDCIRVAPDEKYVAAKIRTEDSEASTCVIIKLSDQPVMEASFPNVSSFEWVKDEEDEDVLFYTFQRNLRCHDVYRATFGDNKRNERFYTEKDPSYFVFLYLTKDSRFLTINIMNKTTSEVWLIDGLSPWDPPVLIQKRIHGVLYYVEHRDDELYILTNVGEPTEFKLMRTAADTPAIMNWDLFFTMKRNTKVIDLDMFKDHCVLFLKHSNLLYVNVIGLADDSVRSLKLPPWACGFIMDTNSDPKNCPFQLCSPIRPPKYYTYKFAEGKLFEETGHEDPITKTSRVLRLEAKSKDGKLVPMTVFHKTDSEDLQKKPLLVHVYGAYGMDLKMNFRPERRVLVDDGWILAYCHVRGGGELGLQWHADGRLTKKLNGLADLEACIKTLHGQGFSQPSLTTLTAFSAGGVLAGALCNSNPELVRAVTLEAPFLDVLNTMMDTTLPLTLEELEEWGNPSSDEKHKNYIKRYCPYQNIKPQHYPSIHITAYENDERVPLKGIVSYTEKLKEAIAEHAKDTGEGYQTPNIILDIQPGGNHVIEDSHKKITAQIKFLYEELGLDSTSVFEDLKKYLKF
T cruzi inh = blocks replication of Trypanosoma cruzi. T. cruzi beta-gal in NIH3T3, luminescence, 90 h. inhibition, % (test concentration not listed). 300,000 tested, 1.4% active. AID 1885;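 active means mean inhibition across valid replicates above about 55%, limit read from the data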;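 further: signal also drops with host cell toxicity which is not excluded here; 0% = plate median of DMSO wells and 100% = zero luminescence signal; higher percent means less beta-gal luminescence so fewer parasites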
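System: Mouse NIH/3T3 fibroblasts infected with β-gal-expressing T. cruzi Tulahuen C4 | Quantity: NIH/3T3 cells, 5,000 per well | Reagent: 5000 reporter trypomastigotes per well | Dosing: Compound pinned at 50 nL/well, DMSO | Schedule: 3 h host attachment, then at least 90 h co-culture | Detection: GalScreen luminescence, 60 min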
Numbers without * were called inactive; ? = inconclusive; · = not tested or not shown; ! = a repeat was not active. Sampled rows, rich in hits. Any-hit rate of the full collection: about 6.7%.

SMILES | Beta apoptosis | CSC inhib | GRIN3A LBD mod | CHOP inhibitor | PREPL inh | T cruzi inh
O=C(NCCc1c[nH]c2ccccc12)c1cc(Cl)c2c(c1)OCO2 | -6 | 11 | 30* | · | -11 | 16
O=C(CS(=O)CC(=O)N(c1ccccc1)C(C(=O)NC1CCCC1)c1cccs1)Nc1ccc(F)cc1 (configuration not stated) | 1 | -10 | -1 | 12 | -6 | -13
CCn1ncc(/C=C2/SC(=S)NC2=O)c1C | · | -2 | 12* | -23 | 1 | 1
Cc1cc(C)c(NC(=O)CN(C)C(C)C(=O)N2CCc3ccccc32)c(C)c1 (configuration not stated) | 2 | -9 | 0 | · | 3 | ·
Cn1c(/C=N/Nc2nc3ccccc3[nH]2)nc2ccccc21 | 18 | 33 | 5 | 19 | 29 | 51
Cc1nc2ccccc2n1Cc1ccc(Br)cc1 | 96* | -1 | -2 | · | -4 | -68
O=C(Nc1cccc(-c2cn3ccccc3n2)c1)c1cccc(Cl)c1 | 58 | ? | 16* | 3 | -12 | 13
CC(C)CN1C(=S)SC(C)(C)C1n1oc(=O)n(-c2ccc(Cl)cc2)c1=O (configuration not stated) | -1 | 53 | 11* | 3 | -7 | 39
O=C(NCCN1CCCC1)c1ccc2c(c1)N(Cc1cccc(Cl)c1)C(=O)c1ccccc1S2(=O)=O | 0 | 107* | -7 | · | -14 | 8
O=C(c1ccco1)N(Cc1ccc([N+](=O)[O-])cc1)c1ccc(Br)cc1 | 4 | 7 | 4 | 70* | 11 | 16
CN1CCN(/N=C/c2ccc(N(C)c3ccccc3)cc2)CC1 | -3 | 46 | 0 | -17 | -4 | 45
Cc1ccc(NC(=O)Nc2ccc(Cl)c(Cl)c2)nc1 | 4 | -3 | 12* | · | 11 | 3
COc1cc(CNc2ncn[nH]2)ccc1OCc1cccc(C)c1 | -9 | 73 | -1 | -11 | 1 | 2
O=C(N/N=C/c1cccc(Oc2ccccc2)c1)c1cc[n+]([O-])cc1 | -1 | -8 | -3 | -1 | 0 | 4
COCCCNC(=O)c1cc(Sc2nnc(C)s2)nc2ccccc12 | 2 | 7 | -2 | 20 | -3 | -1
COc1ccc2c(c1)oc(=O)c1c3ccccc3[nH]c21 | · | · | 21* | 69 | · | 10
CCN(CC)CCC(c1ccc2c(c1)OCO2)c1c(OC)cc(OC)c2ccc(=O)oc12 (configuration not stated) | 5 | 2 | -1 | 1 | -24 | -1
CCCCN(CCCC)S(=O)(=O)c1ccc(NS(=O)(=O)c2ccc(NC(C)=O)cc2)cc1 | -3 | 18 | 13* | 93* | -7 | 9
CCC/C=N/Nc1nc2ccccc2s1 | 3 | -7 | -2 | -26 | 8 | 10
CCOc1ccc(OCCC(=O)N(CC(C)C)c2c(N)n(Cc3ccccc3)c(=O)[nH]c2=O)cc1 | · | · | 3 | · | · | ·
CCOC(=O)c1sc(N)c(C(=O)OCC)c1C | -1 | -10 | -1 | -23 | -8 | 7
O=C(c1ccc2c(c1)OCO2)N1CCN(c2ccccc2)CC1 | -3 | -3 | 0 | 20 | 15 | 0
O=C(c1ccc(COc2ccccc2Cl)o1)N1CCN(Cc2ccc3c(c2)OCO3)CC1 | 6 | 44 | 15*! | 73*! | 20 | 3
CC1CCC(C(C)C)C(OC(=O)Cn2c(-c3ccc(F)cc3)[n+](C)c3ccccc32)C1 (configuration not stated) | 105* | 10 | -5 | 11 | 37 | ·
CSc1nc(N)c2ncn([C@@H]3O[C@H](COP(=O)(O)OP(=O)(O)O)[C@H](O)C3O)c2n1 (some centres not stated) | · | · | · | 10 | · | ·
SMILES | Beta apoptosis | CSC inhib | GRIN3A LBD mod | CHOP inhibitor | PREPL inh | T cruzi inh
Cn1nc2c3ccccc3n(Cc3ccccc3)c2nc1=S | 12 | 27 | 0 | -15 | 12 | 23
Oc1cccc(Nc2ncnc3c2oc2ccccc23)c1 | 7 | 40 | 22* | · | -13 | -4
COC(=O)c1c(NC(=O)c2c(C)noc2C)sc2c1CCCCCC2 | · | · | · | 25 | · | ·
Cc1ccc(-c2nnc(SCC(=O)N/N=C/c3ccc(C(=O)O)cc3)n2C2CCCCC2)cc1 | -6 | -6 | -1 | · | -6 | 8
CCOc1ccc2nc(NC(=O)NC3CCCCC3)sc2c1 | 1 | 11 | 18* | 27 | 17 | 40
O=[N+]([O-])c1ccc(NN=Cc2ccccc2)nc1 | · | · | -4 | · | · | ·
CC(OC(=O)Cc1ccc(Cl)cc1)C(=O)NCCC1=CCCCC1 (configuration not stated) | -2 | -14 | -1 | -20 | 1 | -8
